ChEMBL document CHEMBL1152785, “Synthesis and biological evaluation of a series of novel inhibitor of Nek2/Hec1 analogues” (J Med Chem, 2009)
The source made the active and inactive calls. The calls are words filed in the database; no cut-off is given here.

Columns and labels:
[1] = test system: K562; assay: Cytotoxicity against human K562 cells after 4 days by XTT assay; type: functional, cell-based; conditions: K562, 96 h
[2] = test system: MDA-MB-231; assay: Cytotoxicity against human MDA-MB-231 cells after 4 days XTT assay; type: functional, cell-based; conditions: MDA-MB-231, 96 h
In short: (§1)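 XTT assay with four-day drug treatment. Cells were plated one day before dosing and drug was added on day 2. XTT was read on day 5 after drug addition by absorbance at 595 nm. Absorbance was converted to percent survival against mock-treated cells to give dose-dependent cytotoxicity. Triplicate sets. HeLa, MDA-MB231 and MDA-MB468 were maintained in DMEM with 10% FBS.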

[3] = test system: HeLa; assay: Cytotoxicity against human HeLa cells after 4 days by XTT assay; type: functional, cell-based; conditions: 96 h; in short: as §1
[4] = test system: MDA-MB-468; assay: Cytotoxicity against human MDA-MB-468 cells after 4 days by XTT assay; type: functional, cell-based; conditions: MDA-MB-468, 96 h; in short: as §1
[5] = test system: HeLa; assay: Anticancer activity against human HeLa cells assessed as reduction of Nek2 level at 6.25 uM after 8 to 11 hrs by Western blot assay; type: functional; set-up: scale not given: the % may be the effect or the level left
In short: (§2)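 HeLa cells in DMEM with 10% FBS were treated with compound at 6.25 μM and harvested at various time points. Extracts were run on SDS-PAGE and Western blotted for Nek2 and Hec1, with p84 (nuclear matrix protein) as loading control. Nek2 level was followed over time after treatment.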

[6] = test system: HeLa; assay: Cell cycle arrest in human HeLa cells assessed as accumulation at subG1 phase at 2.5 uM after 72 hrs by FACS analysis; type: functional
In short: (§3)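 HeLa cells were treated with compound at 2.5 μM, with buffer as mock control. Phase contrast images were taken at various time points to assess dying-cell morphology such as membrane bubbling. Cell cycle profiling was done by FACS at 72 h.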

[7] = target: T1, Serine/threonine-protein kinase Nek2 (Homo sapiens) (UniProt P51955); assay: Binding affinity to NeK2 in human HeLa cell extract by affinity pulldown assay; type: cell-free
T1 sequence (whole entry): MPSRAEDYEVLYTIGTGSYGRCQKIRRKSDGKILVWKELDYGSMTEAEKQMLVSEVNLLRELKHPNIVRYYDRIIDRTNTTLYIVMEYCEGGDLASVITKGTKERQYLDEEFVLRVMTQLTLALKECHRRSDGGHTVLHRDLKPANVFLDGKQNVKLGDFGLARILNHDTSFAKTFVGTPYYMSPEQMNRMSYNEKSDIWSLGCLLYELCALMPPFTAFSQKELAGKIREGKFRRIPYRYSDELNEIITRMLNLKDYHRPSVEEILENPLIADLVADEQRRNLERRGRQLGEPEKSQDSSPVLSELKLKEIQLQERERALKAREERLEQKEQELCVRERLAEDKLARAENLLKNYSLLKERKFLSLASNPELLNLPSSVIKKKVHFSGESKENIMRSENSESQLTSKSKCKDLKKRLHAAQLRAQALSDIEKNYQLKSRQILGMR
In short: (§4)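 Compounds were conjugated to affi-gel matrix. HeLa cell extract was incubated with control or compound-conjugated matrices and the precipitates were washed thoroughly. Bound proteins were resolved by SDS-PAGE and Western blotted for Hec1 and Nek2. Whole cell extract served as input, in duplicates.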

[8] = test system: HeLa; assay: Anticancer activity against human HeLa cells assessed as reduction of Nek2 level at 6.25 uM by Western blot assay; type: functional, cell-based; in short: as §2
[9] = target: T2, Kinetochore protein NDC80 homolog (Homo sapiens) (UniProt O14777); assay: Inhibition of Hec1/Nek2 complex in human Hela cells assessed as mitotic abnormality with multipolar spindle configuration at 3.75 uM after 24 hrs by immuno-fluorescent staining; type: cell-based
T2 sequence (whole entry): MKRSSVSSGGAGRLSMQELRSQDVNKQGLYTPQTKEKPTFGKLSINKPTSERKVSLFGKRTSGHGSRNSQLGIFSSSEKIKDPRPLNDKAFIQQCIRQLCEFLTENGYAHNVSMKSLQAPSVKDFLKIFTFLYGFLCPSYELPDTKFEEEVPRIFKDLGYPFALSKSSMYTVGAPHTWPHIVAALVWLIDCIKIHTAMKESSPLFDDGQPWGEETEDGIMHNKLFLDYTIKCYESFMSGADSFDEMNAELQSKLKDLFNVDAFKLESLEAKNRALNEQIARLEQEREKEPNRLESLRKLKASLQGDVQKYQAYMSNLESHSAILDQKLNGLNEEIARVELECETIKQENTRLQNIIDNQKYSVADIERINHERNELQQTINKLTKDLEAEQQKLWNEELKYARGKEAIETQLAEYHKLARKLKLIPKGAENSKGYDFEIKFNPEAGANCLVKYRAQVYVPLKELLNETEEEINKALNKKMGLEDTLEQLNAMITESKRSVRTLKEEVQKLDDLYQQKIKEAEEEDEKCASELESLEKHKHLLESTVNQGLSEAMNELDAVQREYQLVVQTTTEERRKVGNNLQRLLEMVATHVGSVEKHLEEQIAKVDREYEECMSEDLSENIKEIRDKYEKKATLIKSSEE
In short: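 HeLa cells were treated with compound at 3.75 μM or buffer mock for 24 h. Cells were immunostained for α-tubulin and γ-tubulin with DAPI for DNA. Mitotic cells were examined for spindle pole number, i.e. multipolar spindles.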

[10] = test system: HeLa; assay: Induction of apoptosis in human HeLa cells assessed as morphological changes with membrane bubbling at 2.5 uM; type: functional, cell-based; in short: as §3
[11] = target: T2, Kinetochore protein NDC80 homolog (Homo sapiens); assay: Inhibition of Hec1/Nek2 complex in human Hela cells assessed as mitotic abnormality with multipolar spindle configuration at 3.75 uM after 24 hrs by immuno-fluorescent staining
[12] = target: T2, Kinetochore protein NDC80 homolog (Homo sapiens); assay: Binding affinity to Hec1 in human HeLa cell extract by affinity pulldown assay; type: cell-free; in short: as §4
[13] = test system: HeLa; assay: Anticancer activity against human HeLa cells expressing H2B-GFP assessed as increase in rate of chromosome misalignment at 2.5 uM after 24 hrs; type: functional, cell-based
In short: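 HeLa cells expressing the chromosome marker H2B-GFP were treated with compound at 2.5 μM. The incidence of metaphase chromosome alignment was scored. Triplicate sets were measured to give averages and deviations.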

[14] = test system: HeLa; assay: Anticancer activity against human HeLa cells assessed as reduction of Nek2 level at 25 uM by Western blot assay; type: functional, cell-based

SMILES	IC50 [1] [µM]	IC50 [2] [µM]	IC50 [3] [µM]	IC50 [4] [µM]	also measured
Cc1cc(C)c(-c2csc(NC(=O)c3cncn3C)n2)c(C)c1	10.1	6.8	11.2	10.7	–
Cc1cc(C)c(-c2csc(NC(=O)c3ccccc3)n2)c(C)c1	2.5	1.7	2.4	2.1	Activity [5]: 50%; Activity [6]: 19.9%; Activity [7]: inactive; Activity [8]: Active; Activity [9]: Active; Activity [10]: Active; Activity [11]: Active; Activity [12]: Active; Activity [13]: Active
Cc1cc(C)c(-c2csc(NC(=O)c3cnccn3)n2)c(C)c1	5.9	3.2	5.7	4.7	–
Cc1ccc(-c2csc(N)n2)c(C)c1	> 40	> 40	> 40	> 40	–
COc1ccc(C(=O)N(C)c2nc(-c3c(C)cc(C)cc3C)cs2)c(OC)c1	15.5	10.6	> 40	18.7	–
Cc1ccc(-c2csc(NC(=O)c3cnccn3)n2)c(C)c1	> 25	> 25	> 25	> 25	–
COc1ccccc1C(=O)Nc1nc(-c2c(C)cc(C)cc2C)cs1	> 40	> 40	> 40	> 40	–
Cc1cc(C)c(-c2csc(NC(=O)c3ccc(O)cc3O)n2)c(C)c1	> 40	22.5	> 40	21.3	–
Cc1ccc(-c2csc(NS(=O)(=O)c3ccccc3)n2)c(C)c1	> 40	> 40	> 40	> 40	Activity [6]: 2.9%; Activity [14]: inactive; Activity [12]: inactive
Cc1cc(C)c(-c2csc(NC(=O)c3ccccc3C(F)(F)F)n2)c(C)c1	7.5	5.9	10.6	4.1	–
Cc1ccc(-c2coc(NC(=O)c3ccccc3)n2)c(C)c1	19.2	14.4	18.6	16	–
Cc1ccc(-c2csc(NC(=O)c3ccncc3)n2)c(C)c1	1.2	1.1	1.6	3.4	Activity [7]: inactive
Cc1ccc(-c2csc(NC(=O)N3CCOCC3)n2)c(C)c1	4.2	5.8	4.7	4	–
COc1cc(C)cc(C)c1-c1csc(NC(=O)c2ccccc2)n1	7.3	7.2	10.6	10.7	–
Cc1cc(C)c(-c2csc(N(CC(=O)O)C(=O)c3ccccc3)n2)c(C)c1	> 40	> 40	> 40	> 40	–
Cc1cc(C)c(-c2csc(N(C)C(=O)c3ccccc3)n2)c(C)c1	9.2	11.6	14.1	10.8	–
Cc1ccc(-c2csc(N(C)C(=O)c3ccccc3)n2)c(C)c1	14.8	13.5	20.2	16	–

SMILES	IC50 [1] [µM]	IC50 [2] [µM]	IC50 [3] [µM]	IC50 [4] [µM]	also measured
CCOC(=O)CN(C(=O)c1ccccc1)c1nc(-c2c(C)cc(C)cc2C)cs1	20.2	15.8	22.2	20.2	–
Cc1ccc(-c2csc(NC(=S)c3ccccc3)n2)c(C)c1	22.9	21.1	18.6	19.6	–
COc1ccc(C(=O)Nc2nc(-c3c(C)cc(C)cc3C)cs2)c(OC)c1	9.5	9.7	13.6	11.2	–
Cc1ccc(-c2csc(NC(=O)c3nccs3)n2)c(C)c1	10.1	2.9	7.4	6.2	–
Cc1ccc(-c2csc(NC(=O)c3cncn3C)n2)c(C)c1	> 25	> 25	> 25	> 25	–
Cc1cc(C)c(-c2csc(NC(=O)c3nccs3)n2)c(C)c1	14.5	4.7	11.2	11.8	–
COc1ccc(C(=O)/N=c2\scc(-c3c(C)cc(C)cc3C)n2C)c(OC)c1	23.7	22.1	22	21	–
Cc1ccc(-c2csc(NS(=O)(=O)Cc3ccccc3)n2)c(C)c1	> 40	> 40	> 40	> 40	–
Cc1cc(C)c(-c2csc(NC(=O)N3CCOCC3)n2)c(C)c1	3.8	1.6	2.5	4.2	Activity [5]: 50%; Activity [6]: 20.1%; Activity [7]: inactive; Activity [8]: Active; Activity [9]: Active; Activity [10]: Active; Activity [11]: Active; Activity [13]: Active
Cc1cc(C)c(-c2csc(NC(=O)c3ccccc3)n2)c(O)c1	11.9	11.8	13.1	> 40	–
COc1ccc(C(=O)Nc2nc(-c3ccc(C)cc3C)cs2)c(OC)c1	> 40	23.4	> 40	> 40	–
Cc1cc(C)c(-c2csc(NC(=O)c3cccnc3)n2)c(C)c1	3.9	3.2	3.6	3	–
Cc1ccc(-c2csc(NC(=O)c3ccccn3)n2)c(C)c1	13.3	7.5	14.5	6.2	–
COc1ccc(C(=O)Nc2nc(-c3c(C)cc(C)cc3C)cs2)c(O)c1	14.8	11.8	14.4	14.4	–
Cc1cc(C)c(-c2csc(N)n2)c(C)c1	> 40	> 40	> 40	> 40	–
Cc1cc(C)c(-c2csc(NC(=O)c3ccccn3)n2)c(C)c1	4.9	4.1	5.2	2.3	–
Cc1ccc(-c2csc(NC(=O)c3cccnc3)n2)c(C)c1	8.2	4.1	5.8	5.5	–
